Experimental findings from ChEMBL document CHEMBL1133503 (J Med Chem, 2000) are described below.

Broadly, the IC50 is the concentration that inhibits the measured activity by half. The IC90 is the concentration at which the effect reaches the 90% level.

Assay [1] can be described thus: Concentration of drug required to reduce V-79 cell survival to 50% of controls in a SRB assay. The format is functional, cell-based. As to conditions: Cricetulus griseus, V79. In short, it runs like this:
(§1)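 V-79 cells (about 7 × 10³ per 100 μL) preincubated 24 h, then exposed to drug for 3 h under oxic conditions. Washed 5× with HBSS and grown 48 h more. Fixed with TCA and stained with SRB. Bound dye dissolved in 10 mM Tris, spotted on TLC and read by video densitometry. IC50 is the mean of triplicates in one experiment. Ratio is IC50 of sulfide over sulfoxide or sulfone.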
A general note: The SRB assay estimates cell density from bound dye.

Assay [2] in a line: Relative cytotoxicity is expressed as the ratio of the IC50 values of the corresponding sulfide to sulfoxide or to sulfone. The format is functional, Cricetulus griseus. In a few lines: as §1
A short description of assay [3]: Hypoxic selectivity expressed as the ratio of IC50 values in air and nitrogen. The format is functional.
The species named for assay [4] is Rattus norvegicus. Put plainly: Bioreduction experiment was conducted by incubation of the sulfoxides with rat liver S-9 fractions in anaerobic conditions (N2). The format is functional. In a few lines: (§2)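 Rat liver S-9 fraction incubated with sulfoxide at 37 °C for 30 min with shaking. Aerobic vials were left open to air. Anaerobic vials were purged with N2 for 10 min before the compound was injected. Cofactor was NADPH, benzaldehyde, 2-hydroxypyrimidine or acetaldehyde, or none. Controls were boiled S-9 and S-9 without cofactors. For menadione, S-9 was preincubated aerobically with 1 equiv for 30 min, then benzaldehyde was added. Sulfide or sulfone was measured by HPLC or TLC densitometry.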

The species named for assay [5] is Rattus norvegicus. The experiment in a line: Bioreduction experiment was conducted by incubation of the sulfoxides with rat liver S-9 fractions in anaerobic conditions(N2, without cofactors). The format is functional. In a few lines:
as §2

The species entered for assay [6] is Rattus norvegicus. The experiment in a line: Bioreduction experiment was conducted by incubation of the sulfoxides with rat liver S-9 fractions in anaerobic conditions (N2 2-hydroxypyrimidine). The format is functional. In a few lines: as §2
The species named for assay [7] is Rattus norvegicus. Put plainly: Bioreduction experiment was conducted by incubation of the sulfoxides with rat liver S-9 fractions in anaerobic conditions(N2, benzaldehyde). The format is functional. In a few lines:
as §2

The species entered for assay [8] is Rattus norvegicus. Put plainly: Reduction potential (SCE) determined by differential pulse polarography of the sulfoxides […]. The format is functional.
Assay [9] can be described thus: Concentration required to reduce cell survival to 10% of controls using V-79 cells in the clonogenic assay, in anaerobic conditions (hypoxic conditions). The settings on record: Cricetulus griseus, V79. The format is functional. In a few lines: (§3)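 V-79 cells (500 000 per bottle) grown 20 h in MEM with 10% FBS. Hypoxic set gassed 2 h at 37 °C with humidified 95% N2/5% CO2. Drug in ethanol/water or DMF injected through septa. Exposure 3 h under air or hypoxia. Cells trypsinised, counted by trypan blue, 500 plated in triplicate for 6–8 days. Colonies stained with crystal violet, survival relative to solvent control.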

A short description of assay [10]: Concentration required to reduce cell survival to 10% of controls using V-79 cells in the clonogenic assay, in aerobic conditions. The format is functional. As to conditions: Cricetulus griseus, V79. In a few lines:
as §3

The species entered for assay [11] is Rattus norvegicus. The experiment in a line: Bioreduction experiment was conducted by incubation of the sulfoxides with rat liver S-9 fractions in anaerobic conditions (N2, without cofactors). The format is functional. The arrangement: concentration or dose not given beside the values. In a few lines: as §2
The species named for assay [12] is Rattus norvegicus. Put plainly: Bioreduction experiment was conducted by incubation of the sulfoxides with rat liver S-9 fractions in aerobic conditions (air, control). The format is functional. In short, it runs like this:
as §2

For assay [13], the species on record is Rattus norvegicus. The experiment in a line: Bioreduction experiment was conducted by incubation of the sulfoxides with rat liver S-9 fractions in anaerobic conditions (N2, benzaldehyde). The format is functional. The arrangement: concentration or dose not given beside the values. In a few lines:
as §2

The species entered for assay [14] is Rattus norvegicus. The experiment in a line: Bioreduction experiment was conducted by incubation of the sulfoxides with rat liver S-9 fractions in aerobic conditions (N2, acetaldehyde). The format is functional. In a few lines: as §2
The species named for assay [15] is Rattus norvegicus. The experiment in a line: Bioreduction experiment was conducted by incubation of the sulfoxides with rat liver S-9 fractions in aerobic conditions (N2, NADPH). The format is functional. In a few lines:
as §2

For assay [16], the species on record is Rattus norvegicus. The experiment in a line: Bioreduction experiment was conducted by incubation of the sulfoxides with rat liver S-9 fractions in anaerobic conditions N2). The format is functional. In short, it runs like this: as §2
For assay [17], the species on record is Rattus norvegicus. Put plainly: Bioreduction experiment was conducted by incubation of the sulfoxides with rat liver S-9 fractions in aerobic conditions (N2, 2-hydroxypyrimidine). The format is functional. In short, it runs like this:
as §2

The species entered for assay [18] is Rattus norvegicus. Put plainly: Bioreduction experiment was conducted by incubation of the sulfoxides with rat liver S-9 fractions in aerobic conditions (N2, menadione). The format is functional. In short, it runs like this: as §2
Assay [19] is filed under the species Rattus norvegicus. Put plainly: Bioreduction experiment was conducted by incubation of the sulfoxides with rat liver S-9 fractions in aerobic conditions (air, benzaldehyde). The format is functional. In short, it runs like this: as §2
For assay [20], the species on record is Rattus norvegicus. Put plainly: Bioreduction experiment was conducted by incubation of the sulfoxides with rat liver S-9 fractions in aerobic conditions (air, NADPH). The format is functional. In a few lines: as §2
Assay [21] is filed under the species Rattus norvegicus. The experiment in a line: Bioreduction experiment was conducted by incubation of the sulfoxides with rat liver S-9 fractions in aerobic conditions (air, without cofactors). The format is functional. In a few lines: as §2

Consider `Cl.ClCCN(CCCl)c1ccc(Sc2ccc(Nc3c4ccccc4nc4ccccc34)cc2)cc1`, for which 1.93 µM corresponded to half-maximal inhibition in assay [1] (IC50). Besides, in assay [2], the Cytotoxicity came to 1.
On the same counts, the results for `Nc1ccc(Sc2ccc(N(CCCl)CCCl)cc2)cc1` are 2.49 µM and 1.
For `O=[N+]([O-])c1ccc(Sc2ccc(N(CCCl)CCCl)cc2)cc1`, in that order: 2.25 µM and 1.
In the case of `[O-][s+]1c2ccccc2c2cc(N(CCCl)CCCl)ccc21` (stereo not given), the Selectivity in assay [3] came out at 1.3. Further, the Bioreduction in the assay listed under Rattus norvegicus [4] is given as 0%; in the assay listed under Rattus norvegicus [5] it was 0.46%; in the assay listed under Rattus norvegicus [6], 2.02%; in the assay listed under Rattus norvegicus [7], 1.68%. Further, the E in the assay filed under Rattus norvegicus [8] is recorded as 2.03 -V. Besides, the IC90 was determined as 161 µM in assay [9] and 210 µM in assay [10].
In [1], `O=[N+]([O-])c1ccc(S(=O)(=O)c2ccc(N(CCCl)CCCl)cc2)cc1` returned an IC50 of 26.7 µM. Besides, in assay [2], the Cytotoxicity was determined as 0.08.
In the case of `[O-][S+](c1ccc(NCCCl)cc1)c1ccc(NCCCl)cc1`, the Selectivity in [3] was 0.7. The IC90 in assay [9] was 2210 µM; in assay [10], 1580 µM.
Turning to `[O-][S+](c1ccccc1)c1ccccc1` [(PHENYLSULFINYL)BENZENE], the Bioreduction is 0% in the assay filed under Rattus norvegicus [11]; 0% in the assay listed under Rattus norvegicus [12]; 18% in the assay filed under Rattus norvegicus [13]; 6% in the assay listed under Rattus norvegicus [14]; 0% in the assay listed under Rattus norvegicus [15]; 0% in the assay listed under Rattus norvegicus [16]. Moreover, the Bioreduction in the assay filed under Rattus norvegicus [17] was determined as 17.4%; in the assay listed under Rattus norvegicus [18], 0%; in the assay listed under Rattus norvegicus [19], 0%; in the assay filed under Rattus norvegicus [20], 11.6 nmol/mg; in the assay listed under Rattus norvegicus [21], 0%. Further, the E in the assay filed under Rattus norvegicus [8] is 2.3 -V.
As to `[O-][s+]1c2ccccc2c2ccccc21`, the Bioreduction in the assay listed under Rattus norvegicus [11] is recorded as 0%; in the assay listed under Rattus norvegicus [13] it was 4.4%; in the assay filed under Rattus norvegicus [16], 0%. For the same molecule, the E in the assay filed under Rattus norvegicus [8] is reported as 1.82 -V.
